# From ChEMBL document CHEMBL3045555, “Structure elucidation and antifungal activity of an anthracycline antibiotic, daunomycin, isolated from Actinomadura roseola” (J Agric Food Chem, 2000)
# Activity calls are given as the source filed them. The rule behind the calls is not given here.
# Key:
# Phytophthora capsici [1] = assay: Antifungal activity against Phytophthora capsici in pepper plants assessed as decrease in Phytophthora blight disease at 100 ug/ml; assay type: functional, organism-based
# In short: (§1)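 Pepper plants raised at 28 °C with 16 h light per day. Antibiotic in methanol, diluted, was sprayed onto plants at first-branch stage 1 day before inoculation. Stems were slit 1 cm above soil and covered with cotton soaked in 1 × 105 zoospores mL-1 P. capsici, then taped. Disease was rated daily on a 0–5 severity scale; values are means of 10 plants per treatment.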
# Phytophthora capsici [2] = assay: Antifungal activity against Phytophthora capsici in pepper plants assessed as decrease in Phytophthora blight disease at 50 ug/ml; assay type: functional, organism-based; in short: as §1
compound,measurement,setting,value
COCC(=O)N(c1c(C)cccc1C)C(C)C(=O)OC (configuration not stated),Activity,Phytophthora capsici [1],Active
same,Activity,Phytophthora capsici [2],Active
